In ChEMBL document CHEMBL1154352, “Toll-like receptor 7 selective synthetic oligoribonucleotide agonists: synthesis and structure-activity relationship studies” (J Med Chem, 2009):
Activity calls are given as the source filed them. No cut-off for these calls is given here.

Legend:
[1] = Metabolic stability in human serum assessed as full length product remaining after 10 mins by HPLC; assay type: ADME, cell-free; conditions: read-out: Stability
In short: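 About 0.5 A260 units compound in 1% human serum in PBS, 37 °C; aliquot taken at 10 min, analysed by anion-exchange HPLC for percent intact full-length product.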

[2] = target: Toll-like receptor 3 (Homo sapiens) (UniProt O15455); experiment: Activation of human TLR3 expressed in HEK293 assessed as induction of NF-kappaB activity reporter gene assay; assay type: cell-based
Toll-like receptor 3 (Homo sapiens), sequence (O15455 whole entry): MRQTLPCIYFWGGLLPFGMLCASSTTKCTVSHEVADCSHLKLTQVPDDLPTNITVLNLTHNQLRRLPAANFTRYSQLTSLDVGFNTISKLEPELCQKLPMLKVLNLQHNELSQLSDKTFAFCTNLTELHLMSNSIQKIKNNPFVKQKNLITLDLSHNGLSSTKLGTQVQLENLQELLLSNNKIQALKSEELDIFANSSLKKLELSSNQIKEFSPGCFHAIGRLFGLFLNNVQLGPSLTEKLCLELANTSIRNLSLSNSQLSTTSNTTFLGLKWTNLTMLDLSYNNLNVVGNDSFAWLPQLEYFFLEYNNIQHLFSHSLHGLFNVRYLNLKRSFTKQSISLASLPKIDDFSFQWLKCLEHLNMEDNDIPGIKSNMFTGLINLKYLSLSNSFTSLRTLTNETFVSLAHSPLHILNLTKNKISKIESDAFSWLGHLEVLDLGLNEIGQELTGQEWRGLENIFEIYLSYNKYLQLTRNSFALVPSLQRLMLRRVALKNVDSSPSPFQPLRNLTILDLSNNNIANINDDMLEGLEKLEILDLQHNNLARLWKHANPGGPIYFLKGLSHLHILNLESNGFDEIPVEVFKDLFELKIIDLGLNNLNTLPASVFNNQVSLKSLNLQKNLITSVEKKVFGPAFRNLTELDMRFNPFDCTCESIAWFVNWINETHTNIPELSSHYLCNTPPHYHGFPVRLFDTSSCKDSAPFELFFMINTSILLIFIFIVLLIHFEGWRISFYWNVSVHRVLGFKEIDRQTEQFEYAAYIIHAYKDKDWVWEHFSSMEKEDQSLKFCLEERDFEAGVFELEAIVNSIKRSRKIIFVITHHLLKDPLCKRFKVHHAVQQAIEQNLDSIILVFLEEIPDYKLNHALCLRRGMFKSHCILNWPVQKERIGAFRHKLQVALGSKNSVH

PBMC [3] = experiment: Immunomodulatory activity in human PBMC assessed as induction of IFN-alpha at 100 ug/ml after 24 hrs
Splenocyte [4] = experiment: Immunomodulatory activity in C57BL/6 mouse splenocytes bearing TLR7 receptor assessed as IL12 release at 100 ug/ml after 24 hrs by ELISA; assay type: functional, cell-based
In short: (§1)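 C57BL/6 splenocytes in RPMI 1640 with 10% FBS, penicillin/streptomycin, 2 mM L-glutamine, plated at 5 × 10^6 cells/mL; compounds in PBS added, 37 °C for 24 h. Supernatant IL-12 and IL-6 by ELISA; representative of three independent experiments.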

[5] = target: T1, Toll-like receptor 9 (Mus musculus) (UniProt Q9EQU3); experiment: Activation of mouse TLR9 expressed in HEK293 assessed as induction of NF-kappaB activity reporter gene assay; assay type: cell-based
T1 sequence (whole entry): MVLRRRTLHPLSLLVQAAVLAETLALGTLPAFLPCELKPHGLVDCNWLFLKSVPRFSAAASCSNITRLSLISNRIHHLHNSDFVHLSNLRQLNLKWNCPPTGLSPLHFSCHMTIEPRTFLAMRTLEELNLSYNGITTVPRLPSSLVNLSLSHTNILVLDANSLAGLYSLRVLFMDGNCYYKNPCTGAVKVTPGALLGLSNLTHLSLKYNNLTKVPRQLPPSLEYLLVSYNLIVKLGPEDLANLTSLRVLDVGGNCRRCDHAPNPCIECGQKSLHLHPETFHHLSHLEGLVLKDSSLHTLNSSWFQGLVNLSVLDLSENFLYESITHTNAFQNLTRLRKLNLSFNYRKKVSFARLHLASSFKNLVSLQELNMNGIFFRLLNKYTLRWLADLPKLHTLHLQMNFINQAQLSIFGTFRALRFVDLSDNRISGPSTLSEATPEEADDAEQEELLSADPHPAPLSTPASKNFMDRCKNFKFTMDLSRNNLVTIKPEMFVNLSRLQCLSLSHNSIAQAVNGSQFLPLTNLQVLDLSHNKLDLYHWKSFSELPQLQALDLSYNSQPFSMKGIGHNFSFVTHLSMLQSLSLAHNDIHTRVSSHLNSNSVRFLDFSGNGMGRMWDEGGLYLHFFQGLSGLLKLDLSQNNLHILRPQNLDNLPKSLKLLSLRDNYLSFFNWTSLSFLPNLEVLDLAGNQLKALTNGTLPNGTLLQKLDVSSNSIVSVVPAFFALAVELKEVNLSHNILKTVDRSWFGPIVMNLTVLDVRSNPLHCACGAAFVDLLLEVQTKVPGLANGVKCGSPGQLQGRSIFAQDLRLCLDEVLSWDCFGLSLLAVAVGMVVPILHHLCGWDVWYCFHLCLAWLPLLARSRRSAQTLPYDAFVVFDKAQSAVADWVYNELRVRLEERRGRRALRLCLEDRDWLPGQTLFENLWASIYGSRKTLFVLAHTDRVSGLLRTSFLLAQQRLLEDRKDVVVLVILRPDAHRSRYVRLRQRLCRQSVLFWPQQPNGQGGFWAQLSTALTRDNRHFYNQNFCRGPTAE

Splenocyte [6] = experiment: Immunomodulatory activity in C57BL/6 mouse splenocytes bearing TLR7 receptor assessed as IL6 release at 100 ug/ml after 24 hrs by ELISA; assay type: functional, cell-based; in short: as §1
PBMC [7] = experiment: Immunomodulatory activity in human PBMC assessed as induction of IL12 at 100 ug/ml after 24 hrs; assay type: functional, cell-based
In short: (§2)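 Human PBMCs plated at 5 × 10^6 cells/mL; compounds dissolved in PBS added at various concentrations, 37 °C for 24 h. Supernatant cytokines/chemokines quantified with human Luminex multiplex kit.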

PBMC [8] = experiment: Immunomodulatory activity in human PBMC assessed as induction of TNFalpha at 100 ug/ml after 24 hrs; assay type: functional, cell-based; in short: as §2
[9] = target: T2, Toll-like receptor 8 (Homo sapiens) (UniProt Q9NR97); experiment: Activation of human TLR8 expressed in HEK293XL assessed as fold induction of NF-kappaB activity at 50 ug/ml after 18 hrs by reporter gene assay relative to control
T2 sequence (whole entry): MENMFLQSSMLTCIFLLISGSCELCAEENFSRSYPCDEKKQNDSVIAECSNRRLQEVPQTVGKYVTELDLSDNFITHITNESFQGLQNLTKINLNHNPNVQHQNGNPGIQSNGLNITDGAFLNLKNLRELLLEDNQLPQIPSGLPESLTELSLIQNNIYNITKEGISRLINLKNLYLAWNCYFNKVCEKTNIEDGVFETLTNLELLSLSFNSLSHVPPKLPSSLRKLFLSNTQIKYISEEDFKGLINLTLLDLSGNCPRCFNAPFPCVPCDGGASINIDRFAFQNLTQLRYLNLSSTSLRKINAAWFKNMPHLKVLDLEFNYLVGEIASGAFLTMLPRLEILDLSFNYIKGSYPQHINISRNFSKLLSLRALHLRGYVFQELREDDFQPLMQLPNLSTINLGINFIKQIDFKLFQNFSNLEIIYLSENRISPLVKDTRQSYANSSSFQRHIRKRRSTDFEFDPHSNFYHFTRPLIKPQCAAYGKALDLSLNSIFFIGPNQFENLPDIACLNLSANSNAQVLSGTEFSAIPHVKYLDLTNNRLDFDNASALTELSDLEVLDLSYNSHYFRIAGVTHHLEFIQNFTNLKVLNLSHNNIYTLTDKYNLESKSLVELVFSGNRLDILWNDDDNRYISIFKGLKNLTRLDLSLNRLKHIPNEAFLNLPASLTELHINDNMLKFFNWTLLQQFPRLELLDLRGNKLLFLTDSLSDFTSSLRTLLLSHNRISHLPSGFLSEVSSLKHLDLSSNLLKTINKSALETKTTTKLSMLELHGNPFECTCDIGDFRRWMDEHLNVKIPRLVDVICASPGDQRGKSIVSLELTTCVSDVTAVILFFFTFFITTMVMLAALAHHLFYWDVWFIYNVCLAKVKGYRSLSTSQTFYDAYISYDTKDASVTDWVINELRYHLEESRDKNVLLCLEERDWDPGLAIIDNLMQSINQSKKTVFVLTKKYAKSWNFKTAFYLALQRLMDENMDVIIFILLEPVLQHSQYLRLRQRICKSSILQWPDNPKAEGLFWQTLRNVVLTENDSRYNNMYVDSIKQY
In short: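 HEK293 cells stably expressing human TLR7 or TLR8, transiently transfected with SEAP reporter plasmid; medium replaced, SIMRA compounds added, 18 h incubation. Supernatant SEAP measured by QuantiBlue; expressed as fold increase in NF-κB activity over PBS control. Tabulated data at 50 μg/mL, representative of three independent experiments.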

remaining at 10 min [1] [%] | Activity [2] | Activity (Splenocyte [4]) | Activity [5] | Activity (Splenocyte [6]) | fold change (FC) [9] | Compound | IFN-alpha (PBMC [3]) [pg/mL] | Activity (PBMC [7]) [pg/mL] | Activity (PBMC [8]) [pg/mL]
71 | inactive | Active | inactive | Active | 1.7 | Nc1ccn([C@@H]2O[C@H](COP(=O)(S)O[C@H]3[C@@H](O)[C@H](n4cnc5c(N)ncnc54)O[C@@H]3CO)[C@@H](OP(=O)(S)OC[C@H]3O[C@@H](n4ccc(=O)[nH]c4=O)[C@H](O)[C@@H]3OP(=O)(S)OC[C@H]3O[C@@H](n4ccc5c(=O)[nH]c(N)nc54)[C@H](O)[C@@H]3OP(=O)(S)OC[C@H]3O[C@@H](n4ccc(N)nc4=O)[C@H](O)[C@@H]3OP(=O)(S)OC[C@H]3O[C@@H](n4ccc5c(=O)[nH]c(N)nc54)[C@H](O)[C@@H]3OP(=O)(S)OC[C@H]3O[C@@H](n4cnc5c(N)ncnc54)[C@H](O)[C@@H]3OP(=O)(S)OC[C@H]3O[C@@H](n4ccc5c(=O)[nH]c(N)nc54)[C@H](O)[C@@H]3OP(=O)(S)OC[C@H]3O[C@@H](n4ccc(N)nc4=O)[C@H](O)[C@@H]3OP(=O)(S)OC[C@H]3O[C@@H](n4ccc(=O)[nH]c4=O)[C@H](O)[C@@H]3OP(=O)(S)OC[C@H]3O[C@@H](n4ccc(=O)[nH]c4=O)[C@H](O)[C@@H]3OP(=O)(S)OCC(O)COP(=O)(S)O[C@H]3[C@@H](O)[C@H](n4ccc(=O)[nH]c4=O)O[C@@H]3COP(=O)(S)O[C@H]3[C@@H](O)[C@H](n4ccc(=O)[nH]c4=O)O[C@@H]3COP(=O)(S)O[C@H]3[C@@H](O)[C@H](n4ccc(N)nc4=O)O[C@@H]3COP(=O)(S)O[C@H]3[C@@H](O)[C@H](n4ccc5c(=O)[nH]c(N)nc54)O[C@@H]3COP(=O)(S)O[C@H]3[C@@H](O)[C@H](n4cnc5c(N)ncnc54)O[C@@H]3COP(=O)(S)O[C@H]3[C@@H](O)[C@H](n4ccc5c(=O)[nH]c(N)nc54)O[C@@H]3COP(=O)(S)O[C@H]3[C@@H](O)[C@H](n4ccc(N)nc4=O)O[C@@H]3COP(=O)(S)O[C@H]3[C@@H](O)[C@H](n4ccc5c(=O)[nH]c(N)nc54)O[C@@H]3COP(=O)(S)O[C@H]3[C@@H](O)[C@H](n4ccc(=O)[nH]c4=O)O[C@@H]3COP(=O)(S)O[C@H]3[C@@H](O)[C@H](n4ccc(N)nc4=O)O[C@@H]3COP(=O)(S)O[C@H]3[C@@H](O)[C@H](n4cnc5c(N)ncnc54)O[C@@H]3CO)[C@H]2O)c(=O)n1 (stereo partly drawn) | 131 | 487 | 43.5
87 | inactive | Active | inactive | Active | 0.7 | Nc1ccn([C@@H]2O[C@H](COP(=O)(S)O[C@H]3[C@@H](O)[C@H](n4cnc5c(N)ncnc54)O[C@@H]3COP(=O)(S)O[C@H]3[C@@H](O)[C@H](n4ccc5c(=O)[nH]c(N)nc54)O[C@@H]3COP(=O)(S)O[C@H]3[C@@H](O)[C@H](n4ccc(=O)[nH]c4=O)O[C@@H]3COP(=O)(S)O[C@H]3[C@@H](O)[C@H](n4ccc5c(=O)[nH]c(N)nc54)O[C@@H]3COP(=O)(S)O[C@H]3[C@@H](O)[C@H](n4cnc5c(N)ncnc54)O[C@@H]3COP(=O)(S)O[C@H]3[C@@H](O)[C@H](n4cnc5c(N)ncnc54)O[C@@H]3CO)[C@@H](OP(=O)(S)OC[C@H]3O[C@@H](n4ccc5c(=O)[nH]c(N)nc54)[C@H](O)[C@@H]3OP(=O)(S)OC[C@H]3O[C@@H](n4ccc(N)nc4=O)[C@H](O)[C@@H]3OP(=O)(S)OC[C@H]3O[C@@H](n4ccc(=O)[nH]c4=O)[C@H](O)[C@@H]3OP(=O)(S)OC[C@H]3O[C@@H](n4ccc(=O)[nH]c4=O)[C@H](O)[C@@H]3OP(=O)(S)OCC(O)COP(=O)(S)O[C@H]3[C@@H](O)[C@H](n4ccc(=O)[nH]c4=O)O[C@@H]3COP(=O)(S)O[C@H]3[C@@H](O)[C@H](n4ccc(=O)[nH]c4=O)O[C@@H]3COP(=O)(S)O[C@H]3[C@@H](O)[C@H](n4ccc(N)nc4=O)O[C@@H]3COP(=O)(S)O[C@H]3[C@@H](O)[C@H](n4ccc5c(=O)[nH]c(N)nc54)O[C@@H]3COP(=O)(S)O[C@H]3[C@@H](O)[C@H](n4ccc(N)nc4=O)O[C@@H]3COP(=O)(S)O[C@H]3[C@@H](O)[C@H](n4cnc5c(N)ncnc54)O[C@@H]3COP(=O)(S)O[C@H]3[C@@H](O)[C@H](n4ccc5c(=O)[nH]c(N)nc54)O[C@@H]3COP(=O)(S)O[C@H]3[C@@H](O)[C@H](n4ccc(=O)[nH]c4=O)O[C@@H]3COP(=O)(S)O[C@H]3[C@@H](O)[C@H](n4ccc5c(=O)[nH]c(N)nc54)O[C@@H]3COP(=O)(S)O[C@H]3[C@@H](O)[C@H](n4cnc5c(N)ncnc54)O[C@@H]3COP(=O)(S)O[C@H]3[C@@H](O)[C@H](n4cnc5c(N)ncnc54)O[C@@H]3CO)[C@H]2O)c(=O)n1 (stereo partly drawn) | 204 | 352 | 26.2
